Assays:
Assay type in all cases: functional
[1] = tested on: Rattus norvegicus; experiment: Antiinflammatory activity in Sprague-Dawley rat assessed as protection against carrageenan-induced paw edema at 20 mg/kg, po administered 1 hr before carrageenan challenge measured after 1 hr
Method in brief: (§1)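 Female Sprague–Dawley rats, fasted 18 h, 6 per group. Given 20 mg/kg orally as an aqueous suspension in distilled water, 1 h before 0.1 mL of 1% w/v carrageenan injected subcutaneously into the left hind footpad. Paw volume was read by mercury plethysmometer before injection and hourly for 4 h. Inhibition % = (Ec − Et)/Ec from edema rates; mean ± S.E, n = 6.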

[2] = tested on: Rattus norvegicus; experiment: Antiinflammatory activity in Sprague-Dawley rat assessed as protection against carrageenan-induced paw edema at 20 mg/kg, po administered 1 hr before carrageenan challenge measured after 2 hrs; method in brief: as §1
[3] = tested on: Rattus norvegicus; experiment: Antiinflammatory activity in Sprague-Dawley rat assessed as protection against carrageenan-induced paw edema at 20 mg/kg, po administered 1 hr before carrageenan challenge measured after 3 hrs; method in brief: as §1
[4] = tested on: Mus musculus; experiment: Analgesic activity in Swiss mouse at 20 mg/kg, po assessed as reaction time after 30 mins by hot plate method
Method in brief: (§2)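 Swiss mice (25–30 g, both sexes), 6 per group, given an oral aqueous suspension at 20 mg/kg. Reaction time on a hot plate was taken as the interval to hind-paw licking or jumping, with a 60 s cut-off. It was measured before dosing (0 min) and at 15, 30, 60 and 90 min after treatment. Mean of six animals.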

[5] = tested on: Mus musculus; experiment: Analgesic activity in Swiss mouse at 20 mg/kg, po assessed as reaction time after 60 mins by hot plate method; method in brief: as §2
[6] = tested on: Mus musculus; experiment: Analgesic activity in Swiss mouse at 20 mg/kg, po assessed as reaction time after 90 mins by hot plate method; method in brief: as §2
[7] = tested on: Mus musculus; experiment: Analgesic activity in Swiss albino mouse assessed as protection against acetic acid-induced writhing at 20 mg/kg, po after 30 mins
Method in brief: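 Swiss mice (25–30 g, both sexes), fasted 16 h, 6 per group. Dosed orally at 20 mg/kg as an aqueous suspension; controls got distilled water. After 30 min, 0.7% aqueous acetic acid was given at 10 mL/kg. Writhes were counted for 20 min. % protection = (control mean − treated mean)/control mean × 100.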

[8] = tested on: Mus musculus; experiment: Analgesic activity in Swiss albino mouse assessed as protection against acetic acid-induced writhing at 20 mg/kg, po after 1 hr
[9] = tested on: Mus musculus; experiment: Analgesic activity in Swiss albino mouse assessed as protection against acetic acid-induced writhing at 20 mg/kg, po after 2 hrs
[10] = tested on: Mus musculus; experiment: Analgesic activity in Swiss albino mouse assessed as protection against acetic acid-induced writhing at 20 mg/kg, po after 3 hrs

Structure (SMILES) | Activity [1] | Activity [2] | Activity [3] | Time [4] | Time [5] | Time [6] | Activity [7] | Activity [8] | Activity [9] | Activity [10]
O=c1cc(/N=C/c2ccncc2)nc2sc3nc4ccccc4nc3n12 | 51.1% | 54.2% | 33.4% | 9.66 s | 9.82 s | 10.4 s | 60.2% | 64.1% | 68.2% | 51.1%
Nc1cc(=O)[nH]c(Sc2nc3ccccc3nc2Cl)n1 | 58.8% | 58.3% | 41.3% | 8.42 s | 9.41 s | 10.7 s | 68% | 73% | 75.4% | 57.2%
Nc1cc(=O)n2c(n1)sc1nc3ccccc3nc12 | 55.3% | 61% | 41.2% | 8.42 s | 9.41 s | 10.7 s | 60.4% | 68% | 73.3% | 46.3%
O=c1c2cc3ccccc3nc2nc2sc3nc4ccccc4nc3n12 | 45.3% | 47.6% | 37.6% | 8.84 s | 10.6 s | 10.9 s | 40.4% | 46% | 47.8% | 35.2%
O=c1c2cc3c(nc2nc2sc4nc5ccccc5nc4n12)CCCC3 | 38.8% | 41.3% | 24.3% | 8.4 s | 10.4 s | 10.7 s | 42.2% | 45% | 45.1% | 34.7%
O=c1c2ccccc2[nH]c2nc3sc4nc5ccccc5nc4n3c(=O)c12 | 40.2% | 41.5% | 30.1% | 8.16 s | 9.78 s | 10.1 s | 42.5% | 49% | 53.1% | 38.4%
O=c1c2ccc(Cl)cc2[nH]c2nc3sc4nc5ccccc5nc4n3c(=O)c12 | 43.1% | 48% | 31.5% | 7.07 s | 9.5 s | 12.7 s | 40.5% | 51% | 47.3% | 38.3%
Cc1nn(-c2ccccc2)c2nc3nc4sc5nc6ccccc6nc5n4c(=O)c3cc12 | 48.6% | 56.1% | 33.8% | 7.55 s | 8.6 s | 12 s | 45.7% | 52% | 58.3% | 35.5%
Cc1cc(C)c2c(N)c3c(=O)n4c(nc3nc2n1)sc1nc2ccccc2nc14 | 58.5% | 60.4% | 45.5% | 10.1 s | 10.7 s | 7.62 s | 72.2% | 75% | 76.2% | 60.3%
O=c1c2c(-c3ccccc3)c3c(nc2nc2sc4nc5ccccc5nc4n12)/C(=C\c1ccccc1)CCC3 | 41.3% | 43.8% | 31.9% | 7.51 s | 8.86 s | 10.4 s | 42.4% | 47% | 50.3% | 38.6%
O=c1c2c(-c3ccc(Cl)cc3)c3c(nc2nc2sc4nc5ccccc5nc4n12)/C(=C\c1ccc(Cl)cc1)CCC3 | 45.7% | 43.2% | 38.2% | 8.61 s | 9.06 s | 9.22 s | 45% | 53% | 55.6% | 36.3%
COc1ccc(/C=C2/CCCc3c2nc2nc4sc5nc6ccccc6nc5n4c(=O)c2c3-c2ccc(OC)cc2)cc1 | 48% | 52.2% | 40.1% | 8.67 s | 9.82 s | 10.4 s | 51.4% | 53% | 56.5% | 38.6%
O=C([O-])Cc1ccccc1Nc1c(Cl)cccc1Cl.[Na+] [DICLOFENAC SODIUM] | 52.4% | 60.3% | 42% | 10 s | 11.4 s | 13.2 s | 46% | 55.2% | 62% | 39%

Source: ChEMBL document CHEMBL1157859, “Synthesis of some new pyrimido[2',1':2,3]thiazolo[4,5-b]quinoxaline derivatives as anti-inflammatory and analgesic agents” (2010)
